Measured values as given in ChEMBL document CHEMBL2046351, “Discovery of cyclic sulfone hydroxyethylamines as potent and selective β-site APP-cleaving enzyme 1 (BACE1) inhibitors: structure-based design and in vivo reduction of amyloid β-peptides” (J Med Chem, 2012).

Key:
[1] = Drug uptake in C57BL/6 mouse blood at 60 umol/kg, po dosed in HS15/propylenglycol/citrate buffer, pH 4.75, 50 mM (10/5/85, v/v/v) measured 4 hrs post dosing by LC/MS/MS analysis; format: ADME, organism-based; conditions: read-out: Drug uptake
In short: (§1)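 Male C57BL/6 mice dosed by oral gavage, 10 mL/kg. Blood sampled 0.25, 0.5, 1, 2, 4, 6 h; brain at 1 and/or 4 h; n = 3 per time. Blood acetonitrile-precipitated, brain water-homogenized then precipitated; LC-MS/MS with weighted linear calibration.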

[2] = Oral bioavailability in C57BL/6 mouse at 60 umol/kg dosed in HS15/propylenglycol/citrate buffer, pH 4.75, 50 mM (10/5/85, v/v/v) by LC/MS/MS analysis; format: ADME, organism-based; conditions: in vivo
In short: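 Oral gavage (10 mL/kg) to male C57BL/6 mice with iv reference segment (2 μmol/kg, NMP/blank plasma 10:90). Noncompartmental analysis of LC-MS/MS blood profiles, 1/Y weighting; %F = dose-normalized oral AUC / dose-normalized iv AUC × 100, assuming linear pharmacokinetics between doses.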

[3] = test system: Brain; test: Drug uptake in C57BL/6 mouse brain at 60 umol/kg, po dosed in HS15/propylenglycol/citrate buffer, pH 4.75, 50 mM (10/5/85, v/v/v) measured 4 hrs post dosing by LC/MS/MS analysis; format: ADME, organism-based; conditions: in vivo, pH 4.75, 4 h; in short: as §1
[4] = test system: Brain; test: Drug uptake in C57BL/6 mouse brain at 60 umol/kg, po dosed in HS15/propylenglycol/citrate buffer, pH 4.75, 50 mM (10/5/85, v/v/v) measured 1 hr post dosing by LC/MS/MS analysis; format: ADME, organism-based; conditions: in vivo, pH 4.75, 1 h; in short: as §1
[5] = Ratio of drug uptake in brain to blood in C57BL/6 mouse at 60 umol/kg, po dosed in HS15/propylenglycol/citrate buffer, pH 4.75, 50 mM (10/5/85, v/v/v) measured 1 hr post dosing by LC/MS/MS analysis; format: ADME, organism-based
In short: (§2)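 Male C57BL/6 mice received the dose by oral gavage at 10 mL/kg. Blood and brain were collected at 1 and/or 4 h postdose. Brain was homogenised in water, and both matrices were extracted by acetonitrile precipitation and quantified by LC-MS/MS. The ratio is mean brain (nmol/g) over mean blood (nmol/mL) concentration, n = 3.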

[6] = molecular target: Cytochrome P450 3A4 (Homo sapiens, UniProt P08684); test: Inhibition of CYP3A4; format: ADME
[7] = test system: Brain; test: Drug uptake in C57BL/6 mouse brain at 6 umol/kg, po dosed in HS15/propylenglycol/citrate buffer, pH 4.75, 50 mM (10/5/85, v/v/v) measured 4 hrs post dosing by LC/MS/MS analysis; format: ADME, organism-based; conditions: in vivo, pH 4.75, 4 h; in short: as §1
[8] = Drug uptake in C57BL/6 mouse blood at 6 umol/kg, po dosed in HS15/propylenglycol/citrate buffer, pH 4.75, 50 mM (10/5/85, v/v/v) measured 4 hrs post dosing by LC/MS/MS analysis; format: ADME, organism-based; conditions: read-out: Drug uptake; in short: as §1
[9] = Ratio of drug uptake in brain to blood in C57BL/6 mouse at 6 umol/kg, po dosed in HS15/propylenglycol/citrate buffer, pH 4.75, 50 mM (10/5/85, v/v/v) measured 4 hrs post dosing by LC/MS/MS analysis; format: ADME, organism-based; in short: as §2
[10] = Ratio of drug uptake in brain to blood in C57BL/6 mouse at 6 umol/kg, po dosed in HS15/propylenglycol/citrate buffer, pH 4.75, 50 mM (10/5/85, v/v/v) measured 1 hr post dosing by LC/MS/MS analysis; format: ADME, organism-based; in short: as §2
[11] = Drug uptake in C57BL/6 mouse blood at 60 umol/kg, po dosed in HS15/propylenglycol/citrate buffer, pH 4.75, 50 mM (10/5/85, v/v/v) measured 1 hr post dosing by LC/MS/MS analysis; format: ADME, organism-based; conditions: read-out: Drug uptake; in short: as §1
[12] = Drug uptake in C57BL/6 mouse blood at 2 umol/kg, iv dosed in N-methyl pyrrolidone/blank plasma (10:90 v/v) measured 1 hr post dosing by LC/MS/MS analysis; format: ADME, organism-based; conditions: read-out: Drug uptake
In short: (§3)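 Male C57BL/6 mice, saphenous vein injection under light anesthesia, 5 mL/kg. Blood at 5, 30 min and 1, 2, 4, 6, 8 h; brain at 5 min, 1, 4, 8 h; n = 3/time. LC-MS/MS after acetonitrile precipitation (brain water-homogenized). Noncompartmental analysis, 1/Y weighting, terminal slope from ≥3 points.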

[13] = Drug uptake in C57BL/6 mouse blood at 2 umol/kg, iv dosed in N-methyl pyrrolidone/blank plasma (10:90 v/v) measured 4 hrs post dosing by LC/MS/MS analysis; format: ADME, organism-based; conditions: read-out: Drug uptake; in short: as §3
[14] = Ratio of drug uptake in brain to blood in C57BL/6 mouse at 6 umol/kg, po dosed in carboxymethyl cellulose 0.5% w/v in water/Tween 80 (99.5/0.5, v/v) measured 1 hr post dosing by LC/MS/MS analysis; format: ADME, organism-based; in short: as §1
[15] = test system: Brain; test: Drug uptake in C57BL/6 mouse brain at 6 umol/kg, po dosed in carboxymethyl cellulose 0.5% w/v in water/Tween 80 (99.5/0.5, v/v) measured 4 hrs post dosing by LC/MS/MS analysis; format: ADME, organism-based; conditions: in vivo; in short: as §1
[16] = Drug uptake in C57BL/6 mouse blood at 6 umol/kg, po dosed in carboxymethyl cellulose 0.5% w/v in water/Tween 80 (99.5/0.5, v/v) measured 4 hrs post dosing by LC/MS/MS analysis; format: ADME, organism-based; conditions: read-out: Drug uptake; in short: as §1
[17] = test system: Brain; test: Drug uptake in C57BL/6 mouse brain at 60 umol/kg, po dosed in carboxymethyl cellulose 0.5% w/v in water/Tween 80 (99.5/0.5, v/v) measured 1 hr post dosing by LC/MS/MS analysis; format: ADME, organism-based; conditions: in vivo; in short: as §1
[18] = molecular target: Beta-secretase 1 (Homo sapiens, UniProt P56817)
[19] = Ratio of drug uptake in brain to blood in C57BL/6 mouse at 6 umol/kg, po dosed in carboxymethyl cellulose 0.5% w/v in water/Tween 80 (99.5/0.5, v/v) measured 4 hrs post dosing by LC/MS/MS analysis; format: ADME, organism-based; in short: as §1
[20] = AUC (0 to infinity) in C57BL/6 mouse at 6 umol/kg, po dosed in carboxymethyl cellulose 0.5% w/v in water/Tween 80 (99.5/0.5, v/v) by LC/MS/MS analysis; format: ADME, organism-based; set-up: dose 6 umol/kg, time infinity, route oral; conditions: in vivo
In short: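 Male C57BL/6 mice were dosed by oral gavage at 10 mL/kg. Blood was sampled at 0.25, 0.5, 1, 2, 4 and 6 h postdose, extracted by acetonitrile precipitation and quantified by LC-MS/MS (typical LLOQ 0.4 ng/mL). AUCinf was obtained by noncompartmental analysis of concentration–time profiles, weighting 1/Y, with at least three terminal log-linear points.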

[21] = test system: Brain; test: Drug uptake in C57BL/6 mouse brain at 60 umol/kg, po dosed in carboxymethyl cellulose 0.5% w/v in water/Tween 80 (99.5/0.5, v/v) measured 4 hrs post dosing by LC/MS/MS analysis; format: ADME, organism-based; conditions: in vivo; in short: as §1
[22] = Ratio of drug uptake in brain to blood in C57BL/6 mouse at 2 umol/kg, iv dosed in N-methyl pyrrolidone/blank plasma (10:90 v/v) measured 4 hrs post dosing by LC/MS/MS analysis; format: ADME, organism-based; in short: as §3

Chain of Beta-secretase 1 (P56817 whole entry): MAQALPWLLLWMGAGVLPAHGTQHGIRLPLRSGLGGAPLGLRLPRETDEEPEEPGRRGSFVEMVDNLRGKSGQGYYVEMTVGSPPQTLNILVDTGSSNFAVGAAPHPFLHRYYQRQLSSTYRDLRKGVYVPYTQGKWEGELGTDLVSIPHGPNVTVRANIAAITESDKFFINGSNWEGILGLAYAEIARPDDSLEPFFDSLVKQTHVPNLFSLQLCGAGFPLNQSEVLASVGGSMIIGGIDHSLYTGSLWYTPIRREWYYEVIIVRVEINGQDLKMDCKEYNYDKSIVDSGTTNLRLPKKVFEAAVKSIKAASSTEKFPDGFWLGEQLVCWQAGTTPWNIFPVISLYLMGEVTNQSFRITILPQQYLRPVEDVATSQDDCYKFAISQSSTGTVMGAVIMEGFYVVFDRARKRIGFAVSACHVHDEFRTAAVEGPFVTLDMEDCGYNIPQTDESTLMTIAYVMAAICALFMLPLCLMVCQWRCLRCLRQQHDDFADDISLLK
Chain of Cytochrome P450 3A4 (P08684 whole entry): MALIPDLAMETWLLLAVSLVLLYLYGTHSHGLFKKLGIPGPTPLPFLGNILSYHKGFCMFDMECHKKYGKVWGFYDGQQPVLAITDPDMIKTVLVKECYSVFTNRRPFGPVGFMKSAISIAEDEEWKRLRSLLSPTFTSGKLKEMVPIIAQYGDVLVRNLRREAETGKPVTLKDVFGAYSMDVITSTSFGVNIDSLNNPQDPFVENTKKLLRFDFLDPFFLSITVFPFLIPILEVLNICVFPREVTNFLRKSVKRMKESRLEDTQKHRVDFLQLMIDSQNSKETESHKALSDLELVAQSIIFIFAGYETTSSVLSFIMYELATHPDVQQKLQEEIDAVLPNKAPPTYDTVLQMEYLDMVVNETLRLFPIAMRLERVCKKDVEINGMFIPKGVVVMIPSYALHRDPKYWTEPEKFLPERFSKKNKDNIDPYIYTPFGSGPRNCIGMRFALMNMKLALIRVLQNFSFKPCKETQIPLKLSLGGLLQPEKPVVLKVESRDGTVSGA

CC(C)(C)c1cccc(CN[C@H]2CS(=O)(=O)C[C@@H](Cc3cc(F)c(N)c(OC(C(F)(F)F)C(F)(F)F)c3)[C@@H]2O)c1
concentration at 4 h [1]: 190 nM | bioavailability [2]: 33% | Drug uptake [3]: 0.15 nmol/g | Drug uptake [4]: 0.23 nmol/g | Kp at 1 h [5]: 0.5 | IC50 [6]: 300 nM | Drug uptake [7]: 0.01 nmol/g | concentration at 4 h [8]: 30 nM | Kp at 4 h [9]: 0.3 | Kp at 1 h [10]: 0.3 | concentration at 1 h [11]: 470 nM

CC(C)(C)c1cccc(CN[C@H]2CS(=O)(=O)C[C@@H](Cc3cc(F)c(N)c(OCC(F)(F)F)c3)[C@@H]2O)c1
concentration at 1 h [12]: 60 nM | concentration at 4 h [13]: 10 nM | Kp at 1 h [14]: 2.7 | Drug uptake [15]: 0.11 nmol/g | concentration at 4 h [16]: 10 nM | Drug uptake [17]: 1.19 nmol/g | IC50 [18]: 6 nM | Kp at 4 h [19]: 11 | AUC(0-inf) [20]: 0.466 µM·h | Drug uptake [21]: 0.55 nmol/g | Kp at 4 h [22]: 1
